{"source": "ChEMBL document CHEMBL1240396", "about": "“In vitro sensitivities of Plasmodium falciparum to different antimalarial drugs in Uganda” (Antimicrob Agents Chemother, 2010)", "key": {"Plasmodium falciparum [1]": {"system": "Plasmodium falciparum", "assay": "Antimicrobial activity against Plasmodium falciparum by ELISA", "format": "functional, organism-based", "procedure,_shortened": "(§1)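 Fresh patient isolates, taken before therapy, washed in RPMI 1640, diluted with group O erythrocytes to 0.05% parasitemia, ~2% PCV with 0.5% Albumax II. Added to dried predosed wells with seven duplicate 2-fold dilutions (CQ 15.7–1,002 nM; MDAQ 6.25–400 nM; QN 15.4–985 nM; DHA 0.13–8.5 nM; LM 0.2–12.5 nM; PQ 1.6–100 nM). Incubated 72 h, 37°C, 5% CO2, then freeze-thawed. HRP-2 ELISA (A450) compared against drug-free wells. IC50 from nonlinear regression.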"}, "Plasmodium falciparum [2]": {"system": "Plasmodium falciparum", "assay": "Antimicrobial activity against chloroquine-sensitive Plasmodium falciparum D6 by ELISA", "format": "functional, organism-based", "procedure,_shortened": "(§2)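 Reference laboratory lines run as controls. Drug-predosed wells held seven duplicate 2-fold dilutions (CQ 15.7–1,002 nM; MDAQ 6.25–400 nM; QN 15.4–985 nM; DHA 0.13–8.5 nM; LM 0.2–12.5 nM; PQ 1.6–100 nM). Incubated 72 h, 37°C, 5% CO2, freeze-thawed, and HRP-2 measured by ELISA at A450 against drug-free wells. IC50 by nonlinear regression.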"}, "Plasmodium falciparum [3]": {"system": "Plasmodium falciparum", "assay": "Antimicrobial activity against chloroquine-resistant Plasmodium falciparum K1 by ELISA", "format": "functional, organism-based", "procedure,_shortened": "as §2"}, "Plasmodium falciparum [4]": {"system": "Plasmodium falciparum", "assay": "Antimicrobial activity against Plasmodium falciparum harboring mdr1 N86Y/D1246Y/Y184F mutant gene by ELISA", "format": "functional, organism-based", "procedure,_shortened": "as §1"}, "Plasmodium falciparum [5]": {"system": "Plasmodium falciparum", "assay": "Antimicrobial activity against chloroquine-sensitive Plasmodium falciparum HB3 by ELISA"}, "Plasmodium falciparum [6]": {"system": "Plasmodium falciparum", "assay": "Antimicrobial activity against chloroquine-resistant Plasmodium falciparum W2 by ELISA"}}}
{"smiles": "Clc1ccc2c(N3CCN(CCCN4CCN(c5ccnc6cc(Cl)ccc56)CC4)CC3)ccnc2c1", "note": "[PIPERAQUINE]", "values": [{"measurement": "IC50", "setting": "Plasmodium falciparum [1]", "value": 6.1, "unit": "nM"}, {"measurement": "IC50", "setting": "Plasmodium falciparum [2]", "value": 6.26, "unit": "nM"}, {"measurement": "IC50", "setting": "Plasmodium falciparum [3]", "value": 12.5, "unit": "nM"}, {"measurement": "IC50", "setting": "Plasmodium falciparum [4]", "value": 1.6, "unit": "nM"}, {"measurement": "IC50", "setting": "Plasmodium falciparum [5]", "value": 10.5, "unit": "nM"}]}
{"smiles": "C=C[C@H]1CN2CC[C@H]1C[C@H]2[C@H](O)c1ccnc2ccc(OC)cc12", "note": "[QUININE]", "values": [{"measurement": "IC50", "setting": "Plasmodium falciparum [1]", "value": 94.4, "unit": "nM"}, {"measurement": "IC50", "setting": "Plasmodium falciparum [2]", "value": 107, "unit": "nM"}, {"measurement": "IC50", "setting": "Plasmodium falciparum [3]", "value": 276, "unit": "nM"}, {"measurement": "IC50", "setting": "Plasmodium falciparum [4]", "value": 15.4, "unit": "nM"}, {"measurement": "IC50", "setting": "Plasmodium falciparum [6]", "value": 491, "unit": "nM"}, {"measurement": "IC50", "setting": "Plasmodium falciparum [5]", "value": 236, "unit": "nM"}]}
{"smiles": "CCCCN(CCCC)CC(O)c1cc(Cl)cc2c1-c1ccc(Cl)cc1/C2=C/c1ccc(Cl)cc1", "note": "(stereo not drawn) [LUMEFANTRINE]", "values": [{"measurement": "IC50", "setting": "Plasmodium falciparum [1]", "value": 0.51, "unit": "nM"}, {"measurement": "IC50", "setting": "Plasmodium falciparum [2]", "value": 1.82, "unit": "nM"}, {"measurement": "IC50", "setting": "Plasmodium falciparum [3]", "value": 0.31, "unit": "nM"}, {"measurement": "IC50", "setting": "Plasmodium falciparum [4]", "value": 0.19, "unit": "nM"}, {"measurement": "IC50", "setting": "Plasmodium falciparum [6]", "value": 0.45, "unit": "nM"}, {"measurement": "IC50", "setting": "Plasmodium falciparum [5]", "value": 1.41, "unit": "nM"}]}
{"smiles": "C[C@H]1[C@@H](O)O[C@@H]2O[C@@]3(C)CC[C@H]4[C@H](C)CC[C@@H]1[C@@]24OO3", "note": "[ARTENIMOL]", "values": [{"measurement": "IC50", "setting": "Plasmodium falciparum [1]", "value": 0.55, "unit": "nM"}, {"measurement": "IC50", "setting": "Plasmodium falciparum [2]", "value": 0.79, "unit": "nM"}, {"measurement": "IC50", "setting": "Plasmodium falciparum [3]", "value": 0.49, "unit": "nM"}, {"measurement": "IC50", "setting": "Plasmodium falciparum [6]", "value": 0.41, "unit": "nM"}, {"measurement": "IC50", "setting": "Plasmodium falciparum [5]", "value": 0.71, "unit": "nM"}]}
{"smiles": "CCNCc1cc(Nc2ccnc3cc(Cl)ccc23)ccc1O", "note": "[DESETHYL AMODIAQUINE]", "values": [{"measurement": "IC50", "setting": "Plasmodium falciparum [1]", "value": 66.4, "unit": "nM"}, {"measurement": "IC50", "setting": "Plasmodium falciparum [2]", "value": 30.9, "unit": "nM"}, {"measurement": "IC50", "setting": "Plasmodium falciparum [3]", "value": 262, "unit": "nM"}, {"measurement": "IC50", "setting": "Plasmodium falciparum [4]", "value": 6.3, "unit": "nM"}, {"measurement": "IC50", "setting": "Plasmodium falciparum [6]", "value": 268, "unit": "nM"}, {"measurement": "IC50", "setting": "Plasmodium falciparum [5]", "value": 29.8, "unit": "nM"}]}
